How the values were obtained:
Assay type in all cases: functional
K562 [1] = assay: Cytotoxicity against human K562 cells assessed as cell growth at 10 uM after 48 hrs relative to control; details: K562, 48 h, read-out: Activity
Summary of the method: (§1)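 Run at the National Cancer Institute as a single-dose screen across its 60-cell-line cancer panel. Compound was tested at 10 micromolar, and growth was expressed as a percentage of negative-control cultures.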

RPMI-8226 = assay: Cytotoxicity against human RPMI8226 cells assessed as cell growth at 10 uM after 48 hrs relative to control; details: RPMI-8226, 48 h, read-out: Activity; summary of the method: as §1
A549 = assay: Cytotoxicity against human A549 cells assessed as cell growth at 10 uM after 48 hrs relative to control; details: A549, 48 h, read-out: Activity; summary of the method: as §1
HOP-62 = assay: Cytotoxicity against human HOP62 cells assessed as cell growth at 10 uM after 48 hrs relative to control; details: HOP-62, 48 h, read-out: Activity; summary of the method: as §1
HOP-92 = assay: Cytotoxicity against human HOP92 cells assessed as cell growth at 10 uM after 48 hrs relative to control; details: HOP-92, 48 h, read-out: Activity; summary of the method: as §1
NCI-H226 = assay: Cytotoxicity against human NCI-H226 cells assessed as cell growth at 10 uM after 48 hrs relative to control; details: NCI-H226, 48 h, read-out: Activity; summary of the method: as §1
NCI-H322M = assay: Cytotoxicity against human NCI-H322M cells assessed as cell growth at 10 uM after 48 hrs relative to control; details: read-out: Activity; summary of the method: as §1
COLO 205 = assay: Cytotoxicity against human COLO205 cells assessed as cell growth at 10 uM after 48 hrs relative to control; details: COLO 205, 48 h, read-out: Activity; summary of the method: as §1
HCC 2998 = assay: Cytotoxicity against human HCC2998 cells assessed as cell growth at 10 uM after 48 hrs relative to control; details: HCC 2998, 48 h, read-out: Activity; summary of the method: as §1
HCT-15 = assay: Cytotoxicity against human HCT15 cells assessed as cell growth at 10 uM after 48 hrs relative to control; details: HCT-15, 48 h, read-out: Activity; summary of the method: as §1
KM12 = assay: Cytotoxicity against human KM12 cells assessed as cell growth at 10 uM after 48 hrs relative to control; details: KM12, 48 h, read-out: Activity; summary of the method: as §1
SF-268 = assay: Cytotoxicity against human SF268 cells assessed as cell growth at 10 uM after 48 hrs relative to control; details: SF-268, 48 h, read-out: Activity; summary of the method: as §1
SF-295 = assay: Cytotoxicity against human SF295 cells assessed as cell growth at 10 uM after 48 hrs relative to control; details: SF-295, 48 h, read-out: Activity; summary of the method: as §1
SNB-19 = assay: Cytotoxicity against human SNB19 cells assessed as cell growth at 10 uM after 48 hrs relative to control; details: SNB-19, 48 h, read-out: Activity
Summary of the method: (§2)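 Submitted to the National Cancer Institute for a single-dose screen at 10 micromolar against 60 cancer cell lines. Growth is expressed relative to negative-control cultures.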

SNB-75 = assay: Cytotoxicity against human SNB75 cells assessed as cell growth at 10 uM after 48 hrs relative to control; details: SNB-75, 48 h, read-out: Activity; summary of the method: as §2
LOX IMVI = assay: Cytotoxicity against human LOXIMVI cells assessed as cell growth at 10 uM after 48 hrs relative to control; details: read-out: Activity; summary of the method: as §1
SK-MEL-28 = assay: Cytotoxicity against human SK-MEL-28 cells assessed as cell growth at 10 uM after 48 hrs relative to control; details: SK-MEL-28, 48 h, read-out: Activity; summary of the method: as §1
SK-MEL-5 = assay: Cytotoxicity against human SK-MEL-5 cells assessed as cell growth at 10 uM after 48 hrs relative to control; details: SK-MEL-5, 48 h, read-out: Activity; summary of the method: as §1
OVCAR-4 = assay: Cytotoxicity against human OVCAR4 cells assessed as cell growth at 10 uM after 48 hrs relative to control; details: OVCAR-4, 48 h, read-out: Activity; summary of the method: as §1
OVCAR-5 = assay: Cytotoxicity against human OVCAR5 cells assessed as cell growth at 10 uM after 48 hrs relative to control; details: OVCAR-5, 48 h, read-out: Activity; summary of the method: as §1
SK-OV-3 = assay: Cytotoxicity against human SKOV3 cells assessed as cell growth at 10 uM after 48 hrs relative to control; details: SK-OV-3, 48 h, read-out: Activity; summary of the method: as §1
CAKI-1 = assay: Cytotoxicity against human Caki1 cells assessed as cell growth at 10 uM after 48 hrs relative to control; details: CAKI-1, 48 h, read-out: Activity; summary of the method: as §1
UO-31 = assay: Cytotoxicity against human UO31 cells assessed as cell growth at 10 uM after 48 hrs relative to control; details: UO-31, 48 h, read-out: Activity; summary of the method: as §2
MCF7 = assay: Cytotoxicity against human MCF7 cells assessed as cell growth at 10 uM after 48 hrs relative to control; details: MCF7, 48 h, read-out: Activity; summary of the method: as §1
T47D = assay: Cytotoxicity against human T47D cells assessed as cell growth at 10 uM after 48 hrs relative to control; details: read-out: Activity; summary of the method: as §2
MDA-MB-468 = assay: Cytotoxicity against human MDA-MB-468 cells assessed as cell growth at 10 uM after 48 hrs relative to control; details: MDA-MB-468, 48 h, read-out: Activity; summary of the method: as §1
NCI-H522 = assay: Cytotoxicity against human NCI-H522 cells assessed as cell growth at 10 uM after 48 hrs relative to control; details: NCI-H522, 48 h, read-out: Activity; summary of the method: as §1
K562 [2] = assay: Cytotoxicity against human K562 cells after 48 hrs; details: K562, 48 h
[3] = Cytotoxicity against human RPMI-8226 cells after 48 hrs; details: RPMI-8226, 48 h
SR = assay: Cytotoxicity against human SR cells after 48 hrs
Summary of the method: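 Dose-dependent growth inhibition was assessed at the National Cancer Institute against its cancer cell line panel as a follow-up to the 10 micromolar single-dose screen.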

Row | SMILES | growth at 10 µM (K562 [1]) | growth at 10 µM (RPMI-8226) | growth at 10 µM (A549) | growth at 10 µM (HOP-62) | growth at 10 µM (HOP-92) | growth at 10 µM (NCI-H226) | growth at 10 µM (NCI-H322M) | growth at 10 µM (COLO 205) | growth at 10 µM (HCC 2998) | growth at 10 µM (HCT-15) | growth at 10 µM (KM12) | growth at 10 µM (SF-268) | growth at 10 µM (SF-295) | growth at 10 µM (SNB-19) | growth at 10 µM (SNB-75) | growth at 10 µM (LOX IMVI) | growth at 10 µM (SK-MEL-28) | growth at 10 µM (SK-MEL-5) | growth at 10 µM (OVCAR-4) | growth at 10 µM (OVCAR-5) | other results
1 | COC(=O)[C@@H](NC(=O)N[C@@H](Cc1ccccc1)C(=O)N[C@H]1CCCCNC(=O)/C=C/[C@H](C(C)C)NC1=O)C(C)C | 47.2% | 23.1% | 77.4% | 84.4% | 18.9% | 54.7% | 94.2% | 78.5% | 52.8% | 94.2% | 30.5% | 30% | 101% | 48.8% | -27.8% | 15.2% | 52.1% | 34% | 56.6% | 104% | growth at 10 µM (SK-OV-3): 101%; growth at 10 µM (CAKI-1): 98.3%; growth at 10 µM (UO-31): 94.7%; growth at 10 µM (MCF7): 43.8%; growth at 10 µM (T47D): -3.59%; growth at 10 µM (MDA-MB-468): 31.2%; growth at 10 µM (NCI-H522): -43.8%
2 | COC(=O)[C@@H](NC(=O)N[C@H](C(=O)N[C@H]1CCCCNC(=O)/C=C/[C@H](C(C)C)NC1=O)C(C)C)C(C)C | 40.5% | 15.2% | 42.1% | 22.9% | -8.79% | -24% | 77% | 51.7% | -0.39% | 98.2% | 1.78% | -20.1% | 58.9% | 34% | -34.6% | -24.1% | 30.2% | -4.25% | 6.22% | 58.4% | GI50 (K562 [2]): 6.12 µM; GI50 [3]: 3.97 µM; GI50 (SR): 5.13 µM; growth at 10 µM (SK-OV-3): 47.5%; growth at 10 µM (CAKI-1): 103%; growth at 10 µM (UO-31): 82.2%; growth at 10 µM (MCF7): 42.8%; growth at 10 µM (T47D): -31.7%; growth at 10 µM (MDA-MB-468): -0.21%
3 | COC(=O)[C@@H](NC(=O)N[C@H](C(=O)N[C@H]1CCCCNC(=O)/C=C/[C@H](Cc2c[nH]c3ccccc23)NC1=O)C(C)C)C(C)C | 52% | 19% | 77.5% | 95% | 18% | 15.1% | 76.2% | 58.9% | 44.2% | 109% | 74.5% | 9.42% | 85.4% | 41.7% | -34% | 25.1% | 41.9% | 60.6% | 2.98% | 61.1% | growth at 10 µM (SK-OV-3): 15.4%; growth at 10 µM (CAKI-1): 98.8%; growth at 10 µM (UO-31): 94.3%; growth at 10 µM (MCF7): 48.5%; growth at 10 µM (T47D): -9.26%; growth at 10 µM (NCI-H522): -17.8%
